Assays:
[1] = Permeability of the compound at 10 uM after 5 hrs by PAMPA; type: ADME; settings: read-out: permeability
In short: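 Parallel artificial membrane permeability assay reported as effective permeability Pe (10−6 cm/s). Pe > 1.5 is taken as high permeability.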

[2] = target: T1, Tyrosyl-DNA phosphodiesterase 2 (Homo sapiens, UniProt O95551); assay: Inhibition of recombinant human TDP2 using T5PNP as substrate preincubated for 10 mins followed by substrate addition and measured after 30 mins
T1 sequence (O95551 whole entry): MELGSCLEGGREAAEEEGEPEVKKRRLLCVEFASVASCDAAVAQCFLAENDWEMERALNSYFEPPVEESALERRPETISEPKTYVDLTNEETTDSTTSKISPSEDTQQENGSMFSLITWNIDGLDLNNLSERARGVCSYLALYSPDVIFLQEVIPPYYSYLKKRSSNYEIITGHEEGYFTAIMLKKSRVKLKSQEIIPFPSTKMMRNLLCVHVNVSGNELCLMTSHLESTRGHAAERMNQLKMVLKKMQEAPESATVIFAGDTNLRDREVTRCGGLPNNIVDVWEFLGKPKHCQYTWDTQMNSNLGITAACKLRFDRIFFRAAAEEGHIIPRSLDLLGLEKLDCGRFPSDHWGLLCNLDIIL

[3] = Solubility of the compound in DMSO; type: physicochemical
[4] = tested on: HeLa; assay: Cytotoxicity against human HeLa cells after 72 hrs by MTT assay; type: cell-based
In short: (§1)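 Compounds tested at 50 μM and 100 μM to give CC50. Two independent experiments were run, each in triplicate.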

[5] = tested on: HepG2; assay: Cytotoxicity against human HepG2 cells after 72 hrs by MTT assay; type: cell-based; settings: hepg2, 72 h; in short: as §1
[6] = Solubility of the compound in pH 7.4 Tris HCl buffer; type: physicochemical

Row | SMILES | Papp at 5 h, 10 µM [1] [×10⁻⁶ cm/s] | solubility [3] | also measured
1 | NC1=CC(N)=C2C=CC(=O)N=C2C1=O | 0.095 | – | IC50 [2]: 1.7 µM
2 | N#Cc1cccc(C(=O)Nc2nc3nc(-c4ccccc4)ccn3n2)c1 | – | Insoluble | –
3 | O=C(Nc1nc2nc(-c3ccccc3)ccn2n1)c1ccc([N+](=O)[O-])cc1 | – | Insoluble | –
4 | O=C(Nc1nc2cc(-c3ccccc3)ccn2n1)c1cccc([N+](=O)[O-])c1 | 0.15 | – | –
5 | O=C(Nc1nc2cc(-c3ccccc3)ccn2n1)c1cccc(Cl)c1 | 0.9 | – | CC50 [4]: > 100 µM; CC50 [5]: > 100 µM

Further lines, with some results ahead:

Row | Papp at 5 h, 10 µM [1] [×10⁻⁶ cm/s] | solubility [3] | SMILES | also measured
6 | – | Insoluble | O=C(Nc1nc2nc(-c3ccccc3)ccn2n1)c1cccc(C(F)(F)F)c1 | –
7 | 6.3 | – | O=C(Nc1nc2cc(-c3cccnc3)ccn2n1)c1cccc(Cl)c1 | CC50 [4]: > 100 µM; CC50 [5]: > 100 µM
8 | 0.16 | Soluble | O=C(Nc1nc2nc(-c3ccccc3)ccn2n1)c1cccc([N+](=O)[O-])c1 | solubility [6]: Soluble
9 | – | Insoluble | O=C(Nc1nc2nc(-c3ccccc3)ccn2n1)c1ccccc1 | –
10 | – | Insoluble | O=C(Nc1nc2nc(-c3ccccc3)ccn2n1)c1cccc(Br)c1 | –
